In ChEMBL document CHEMBL1143907, “Synthesis, nicotinic acetylcholine receptor binding, and pharmacological properties of 3'-(substituted phenyl)deschloroepibatidine analogs” (Bioorg Med Chem, 2008):

Tests used:
Mus musculus [1] = experiment: […] in mouse assessed as inhibition of nicotin induced hypothermia at 10 mg/kg, sc; format: functional; parameters: scale not given: the % may be the effect or the level left; settings: route subcutaneous
Mus musculus [2] = experiment: Effect on rectal temperature in mouse at 20 mg/kg, sc; format: functional; settings: route subcutaneous
Summary of the method: (§1)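 Rectal temperature was read with a thermistor probe inserted 24 mm, just before and at several times after sc saline or analog. The pre/post difference was calculated per mouse. Laboratory ambient temperature was 21–24 °C.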

Mus musculus [3] = experiment: Antinociceptive activity in acute pain mouse model at 10 mg/kg, sc by hot plate method; format: functional; settings: route subcutaneous
Summary of the method: (§2)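 Mice were placed in a 10-cm glass cylinder on a hot plate held at 55.0 °C. Two control latencies, at least 10 min apart, were taken per mouse (normal 8–12 s). The endpoint was a jump or paw lick, and animals were tested 5 min after sc injection. Response was expressed as %MPE from test, control and maximum latencies. ED50 values are given with confidence limits, or as percent effect at a dose.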

[4] = biological target: Neuronal acetylcholine receptor; alpha4/beta2 (Rattus norvegicus, UniProt P09483+P12390); experiment: Displacement of [3H]epibatidine from alpha-4-beta-2 nAChR in rat cerebral cortex; format: tissue-based
Neuronal acetylcholine receptor; alpha4/beta2, sequence (P09483 whole entry): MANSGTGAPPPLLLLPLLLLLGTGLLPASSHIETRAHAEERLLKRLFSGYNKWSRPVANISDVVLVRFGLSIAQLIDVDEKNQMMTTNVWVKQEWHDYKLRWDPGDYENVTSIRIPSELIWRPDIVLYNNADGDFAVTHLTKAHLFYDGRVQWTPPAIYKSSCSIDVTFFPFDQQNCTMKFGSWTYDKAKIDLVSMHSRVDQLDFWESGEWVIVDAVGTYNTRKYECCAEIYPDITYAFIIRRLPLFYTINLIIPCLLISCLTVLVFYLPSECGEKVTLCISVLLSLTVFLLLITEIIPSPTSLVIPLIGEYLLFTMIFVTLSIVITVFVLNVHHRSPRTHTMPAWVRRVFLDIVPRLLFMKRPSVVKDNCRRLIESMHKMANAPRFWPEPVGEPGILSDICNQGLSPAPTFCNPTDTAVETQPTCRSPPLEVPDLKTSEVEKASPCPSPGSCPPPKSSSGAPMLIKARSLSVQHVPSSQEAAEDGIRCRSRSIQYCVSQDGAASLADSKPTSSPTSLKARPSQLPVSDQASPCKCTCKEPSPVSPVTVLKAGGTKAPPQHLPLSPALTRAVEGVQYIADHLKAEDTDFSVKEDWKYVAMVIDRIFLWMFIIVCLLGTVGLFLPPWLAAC
Neuronal acetylcholine receptor; alpha4/beta2, sequence (P12390 whole entry): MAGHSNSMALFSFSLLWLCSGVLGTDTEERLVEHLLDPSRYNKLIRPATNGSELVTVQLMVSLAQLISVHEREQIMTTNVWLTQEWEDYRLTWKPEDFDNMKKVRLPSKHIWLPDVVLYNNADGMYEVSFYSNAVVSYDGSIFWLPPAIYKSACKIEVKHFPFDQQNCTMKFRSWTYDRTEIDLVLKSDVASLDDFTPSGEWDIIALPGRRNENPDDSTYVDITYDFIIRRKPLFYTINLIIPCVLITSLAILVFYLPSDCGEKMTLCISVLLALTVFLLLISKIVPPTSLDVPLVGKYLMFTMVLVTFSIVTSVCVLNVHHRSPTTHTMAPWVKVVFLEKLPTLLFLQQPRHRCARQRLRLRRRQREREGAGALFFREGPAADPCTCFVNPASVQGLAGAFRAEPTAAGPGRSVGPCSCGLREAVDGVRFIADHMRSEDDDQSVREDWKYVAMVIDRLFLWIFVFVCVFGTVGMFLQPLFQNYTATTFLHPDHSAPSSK

[5] = biological target: Neuronal acetylcholine receptor subunit alpha-7 (Rattus norvegicus, UniProt Q05941); experiment: Displacement of [125I]iodoMLA from alpha-7 nAChR in rat cerebral cortex; format: tissue-based
Neuronal acetylcholine receptor subunit alpha-7, sequence (Q05941 whole entry): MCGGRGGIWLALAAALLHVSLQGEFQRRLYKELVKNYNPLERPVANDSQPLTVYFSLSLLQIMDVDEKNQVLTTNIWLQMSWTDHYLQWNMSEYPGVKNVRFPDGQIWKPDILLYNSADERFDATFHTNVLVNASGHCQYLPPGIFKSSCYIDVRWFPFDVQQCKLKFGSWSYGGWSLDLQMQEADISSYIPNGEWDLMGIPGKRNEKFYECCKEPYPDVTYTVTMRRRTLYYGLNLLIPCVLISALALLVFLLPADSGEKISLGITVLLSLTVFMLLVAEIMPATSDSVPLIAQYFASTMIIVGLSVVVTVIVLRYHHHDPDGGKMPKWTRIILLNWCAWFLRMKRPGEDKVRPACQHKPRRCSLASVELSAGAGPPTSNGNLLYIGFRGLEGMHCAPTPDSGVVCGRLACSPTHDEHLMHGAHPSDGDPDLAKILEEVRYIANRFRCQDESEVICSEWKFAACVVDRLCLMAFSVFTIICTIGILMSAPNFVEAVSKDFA

Mus musculus [6] = experiment: Inhibition of nicotine-induced antinociception in acute pain mouse model at 2000 ug/kg, sc by hot plate method; format: functional; parameters: scale not given: the % may be the effect or the level left
Mus musculus [7] = experiment: Antinociceptive activity in acute pain mouse model at 10 mg/kg, sc by tail flick method; format: functional; settings: route subcutaneous
Summary of the method: (§3)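 Mice, tail-flick assay: heat lamp aimed at the tail, with latency to flick recorded. Each mouse's baseline (2–4 s) was taken before treatment, and test latency was taken after sc dosing. Response was expressed as %MPE = [(test−control)/(maximum latency−control)×100]. ED50 values are reported with confidence limits, or as percent effect at the individual dose.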

Mus musculus [8] = experiment: Inhibition of nicotine-induced antinociception in sc dosed acute pain mouse model by tail flick method; format: functional
Mus musculus [9] = experiment: Effect on locomotor activity in mouse assessed as spontaneous activity at 10 mg/kg, sc; format: functional; settings: route subcutaneous
Summary of the method: (§4)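 Mice were placed in individual photocell activity cages 5 min after sc saline (0.9%) or analog. Photobeam interruptions (two banks of eight cells) were counted over the next 10 min. Data are the number of interruptions, and ED50 is reported with confidence limits or as percent effect at a dose.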

Mus musculus [10] = experiment: Inhibition of nicotine-induced antinociception in sc dosed acute pain mouse model by hot plate method; format: functional
Mus musculus [11] = experiment: Effect on rectal temperature in mouse at 500 […], sc; format: functional; settings: route subcutaneous; summary of the method: as §1
Mus musculus [12] = experiment: Effect on rectal temperature in mouse at 1000 […], sc; format: functional; settings: route subcutaneous; summary of the method: as §1
Mus musculus [13] = experiment: Antinociceptive activity in acute pain mouse model at 15 mg/kg, sc by hot plate method; format: functional; settings: route subcutaneous; summary of the method: as §2
Mus musculus [14] = experiment: Agonist activity in sc dosed mouse assessed as induction of hypothermia
Mus musculus [15] = experiment: Inhibition of nicotine-induced antinociception in acute pain mouse model at 1000 ug/kg, sc by hot plate method; format: functional; parameters: scale not given: the % may be the effect or the level left
Mus musculus [16] = experiment: Effect on rectal temperature in mouse at 5000 […], sc; format: functional; settings: route subcutaneous; summary of the method: as §1
Mus musculus [17] = experiment: Antinociceptive activity in sc dosed acute pain mouse model by tail flick method; format: functional; summary of the method: as §3
Mus musculus [18] = experiment: Antinociceptive activity in sc dosed in acute pain mouse model by hot plate method; format: functional; summary of the method: as §2
Mus musculus [19] = experiment: Effect on locomotor activity in sc dosed mouse assessed as spontaneous activity; format: functional; summary of the method: as §4
Mus musculus [20] = experiment: Effect on rectal temperature in mouse at 10000 µg/kg, sc; settings: route subcutaneous

SMILES	Activity (Mus musculus [3])	Ki [4]	AD50 (Mus musculus [8])	AD50 (Mus musculus [10])	ED50 (Mus musculus [14])	further results
Cl.Nc1ccc(-c2cncc(C3CC4CCC3N4)c2)cc1 (racemic)	10%	0.34 nM	0.001 mg/kg			Activity (Mus musculus [1]): 0%; Activity (Mus musculus [2]): 0%; Ki [5]: > 2000 nM; Activity (Mus musculus [6]): 45%; Activity (Mus musculus [7]): 6%; Activity (Mus musculus [9]): 15%
Cl.O=[N+]([O-])c1cccc(-c2cc(C3CC4CCC3N4)cnc2F)c1 (racemic)	20%	0.053 nM	0.0002 mg/kg	0.13 mg/kg		Activity (Mus musculus [11]): 5%
COc1cccc(-c2cc(C3CC4CCC3N4)cnc2F)c1.Cl (racemic)	8%		0.008 mg/kg	2 mg/kg		
Cl.Fc1ncc(C2CC3CCC2N3)cc1-c1ccc(Cl)cc1 (racemic)	7%	0.044 nM	0.0003 mg/kg	0.26 mg/kg		Activity (Mus musculus [12]): 0%; Activity (Mus musculus [9]): 5%
Cl.Fc1ncc(C2CC3CCC2N3)cc1-c1ccccc1 (racemic)			0.5 mg/kg	1.2 mg/kg		Ki [5]: > 2000 nM; Activity (Mus musculus [13]): 4%
Cl.O=[N+]([O-])c1ccc(-c2cc(C3CC4CCC3N4)cnc2F)cc1 (racemic)	10%	0.009 nM	0.003 mg/kg	0.12 mg/kg	3.5 mg/kg	Activity (Mus musculus [12]): 0%
Cl.Fc1cccc(-c2cc(C3CC4CCC3N4)cnc2F)c1 (racemic)		0.087 nM	0.005 mg/kg			Activity (Mus musculus [12]): 0%; Activity (Mus musculus [15]): 2%
Cl.Nc1cccc(-c2cc(C3CC4CCC3N4)cnc2F)c1 (racemic)	4%		0.009 mg/kg	0.82 mg/kg		Activity (Mus musculus [16]): 5%
Clc1ccc(C2CC3CCC2N3)cn1 (racemic) [EPIBATIDINE]					0.004 mg/kg	ED50 (Mus musculus [17]): 0.006 mg/kg; ED50 (Mus musculus [18]): 0.004 mg/kg; ED50 (Mus musculus [19]): 0.001 mg/kg
c1cncc(C2CC3CCC2N3)c1 (configuration not stated) [DESCHLOROEPIBATIDINE]						ED50 (Mus musculus [17]): 0.002 mg/kg
CN1CCC[C@@H]1c1cccnc1 [R-NICOTINE]					1 mg/kg	ED50 (Mus musculus [17]): 1.3 mg/kg; ED50 (Mus musculus [18]): 0.65 mg/kg; ED50 (Mus musculus [19]): 0.5 mg/kg
c1cnc2cc3c(cc2n1)[C@@H]1CNC[C@H]3C1 [VARENICLINE]	10%		0.0002 mg/kg	0.47 mg/kg	2.8 mg/kg	Activity (Mus musculus [20]): 0%; Activity (Mus musculus [7]): 11%; ED50 (Mus musculus [19]): 2.1 mg/kg
